Screening data as filed in PubChem BioAssay.
Cl transport mod: KCC2 (human) Cl- transport modulation. Q9H2X9. KCC2 cells, thallium flux FluoZin-2 fluorescence. B-score of Tl+ flux slope (higher = more flux/activation; lower = inhibition) at 10 µM. 2.2% of 190,000 active. AID 1456;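 active = thallium flux slope and its plate-corrected score both differing from the plate sample mean at a set confidence after two filtering rounds, in either direction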;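 note: slope of fluorescence scaled to starting intensity during 10 to 20 s after thallium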
STAT3 activator: activators of IL-6 induced STAT3 signaling. activation (% of control), % at 5.6 µM. 0.91% of 190,000 active. U3A cells, IL-6 STAT3-luciferase reporter, luminescence; 100% = signal with IL-6 EC80 alone;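 active = activation above the screen-wide mean of compound activation plus 3 SD, cut at about 130% in these data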;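 note: 0% = background luminescence of wells with medium and substrate only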
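Test system: Human STAT1-deficient U3A cells with stable STAT3-luciferase reporter | Also added: Interleukin-6, 33 ng/mL | Timing: Compound pre-incubation 1 h before IL-6, then 6 h stimulation at 37 °C | Technique: Luciferase reporter luminescence | Read-out: Percent of IL-6-only median luminescence | Benchmarks: IL-6-only wells as 100% reference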
STAT1 blocker: STAT1 signaling inhibition; inhibition, % at 5.5 µM; 0.35% of 200,000 active; AID 920; NIH 3T3 STAT1-luciferase reporter, IFN-gamma, luminescence;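 active = inhibition above a set limit, the mean inhibition across all tested compounds plus 3 SD, cut at about 34% in these data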;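 note: 0% = IFN-gamma with DMSO and 100% = IFN-gamma with 300 µM nifuroxazide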
STAT3 inh: reduces IL-6 driven STAT3 reporter signal; U3A cells, IL-6 STAT3-luciferase reporter, luminescence; host cell line lacks STAT1; inhibition, % at 5.5 µM; 0.89% of 190,000 active; AID 862;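 active = inhibition above the mean inhibition across all screened compounds plus 3 SD, cut at about 44% in these data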;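 note: 0% = DMSO only wells and 100% = 100 µM nifuroxazide control wells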
STAT1 act: increases IFN-gamma driven STAT1 reporter signal; NIH 3T3 STAT1-luciferase reporter, luminescence; 100% = IFN-gamma alone, no compound; activation (% of control), % at 5.5 µM; 2.6% of 200,000 active; AID 932;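 active = activation above the screen-wide mean activation plus 3 SD, cut at about 130% in these data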;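 note: raw ratio to IFN-gamma control signal so 100% means no change and 0% no light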
HSV augment: increases HSV replication in cells; HSV replication augmentation in cells, fold increase; maximum fold increase; 0.005% of 220,000 active; in the data active = maximum fold increase above about 1.5; inconclusive = no clear call, values can overlap the other calls; tested in PC3 cells
KCC2 secondary: KCC2 (human) modulation, secondary assay; normalised thallium flux (F/F0 slope) at 10 µM; shares compounds with Cl transport mod; 15% of 3,700 active; HEK293-KCC2, thallium flux, FluoZin2 fluorescence; hits give high values;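 active = thallium flux slope above the same plate's solvent-only control mean plus 3 SD; inconclusive = the two replicate wells disagree; inactive = no significant difference from solvent-only control wells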
KCC2 bumet counter: thallium flux persisting under bumetanide in KCC2 cells, counter-screen secondary assay; shares compounds with Cl transport mod; HEK293-KCC2 + bumetanide/ouabain, thallium flux FluoZin2; hits give high values; normalized thallium flux at 10 µM; 49% of 3,700 active;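 active = thallium entry rate above the same plate's blocked-transporter control wells by more than 3 SD; inconclusive = the two repeat wells disagree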;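 note: raw slope of fluorescence over initial fluorescence between 10 and 20 s after thallium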
KCC2 secondary2: KCC2 (human) modulation, second secondary assay | shares compounds with Cl transport mod | HEK293-KCC2, thallium flux FluoZin2 fluorescence; actives lie on both sides; F/F0 rise rate, 10–20 s post-thallium | normalized thallium flux at 10 µM | 23% of 3,700 active;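 active = thallium flux slope more than 3 SD above or below the plate's solvent-only control mean, mostly below; inconclusive = the two repeat wells disagreed; inactive = no significant shift from solvent-only controls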;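 note: raw slope with 0.1% DMSO as baseline and bumetanide as block control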
HEK counter1: parental HEK flux effect, counter-screen; shares compounds with Cl transport mod; HEK293 parental cells, thallium flux FluoZin2, ouabain; baseline-ratio fluorescence slope, 10–20 s after thallium; thallium flux rate (normalised fluorescence) at 10 µM; 46% of 3,700 active;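 active = thallium flux rate significantly above the same plate's solvent-only control wells, beyond their mean plus 3 SD; inconclusive = the two replicate wells gave conflicting results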
KCC2 ouabain: confirmation of human KCC2 modulators with ouabain. shares compounds with Cl transport mod. HEK293-KCC2, thallium flux FluoZin2 fluorescence; bidirectional: low = inhibitor, high = activator. raw Tl+ flux slope (below DMSO = inhibition, above = activation) at 10 µM. 48% of 3,700 active. AID 1717;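 active = thallium flux slope beyond 3 SD from same-plate DMSO control mean in most replicates, usually higher, sometimes lower; inconclusive = repeat tests gave conflicting results; inactive = no significant difference from controls in most replicates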;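 note: slope of initial-normalized fluorescence between seconds 10 and 20 after thallium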
HEK293 Tl flux2: acts in parental HEK cells, second KCC2 counter-screen. AID 1718. shares compounds with Cl transport mod. thallium flux slope at 10 µM. 33% of 3,700 active. HEK293 parental, thallium flux FluoZin-2 fluorescence slope;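 active = thallium flux slope above the same plate's solvent-control mean plus 3 SD in both duplicate wells; inconclusive = duplicate wells that disagreed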;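 note: run without ouabain in cells lacking the KCC2 cotransporter; slope of fluorescence scaled to its starting value between 10 and 20 s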
* = called active by the depositor; i = inactive; u = inconclusive; x = not tested or not shown. In the library only some 5.5% were active in any assay of this set; here they are far more common.

SMILES	Cl transport mod	STAT3 activator	STAT1 blocker	STAT3 inh	STAT1 act	HSV augment	KCC2 secondary	KCC2 bumet counter	KCC2 secondary2	HEK counter1	KCC2 ouabain	HEK293 Tl flux2
COc1cc2nc(=S)n3[nH]c(COc4ccccc4C)nc3c2cc1OC	-9.2*	108	5	-14	95	i	0.0088	0.0059	0.029	0.0061*	0.01*	u
Cc1cc(C=C2C(=O)c3ccccc3C2=O)c(C)n1-c1cccc(C(=O)O)c1	-5.4*	99	-7	10	107	x	0.014	u	0.02*	0.0056*	0.01*	0.0083
CC(=O)Nc1ccc(O)c(-c2nc3ccccc3s2)c1	-0.044	117	-7	-13	105	i	x	x	x	x	x	x
COC(=O)c1sccc1NC(=O)c1ccoc1C	x	89	-12	20	111	i	x	x	x	x	x	x
O=C(NC(=S)NCc1ccco1)c1ccccc1	19*	93	-9	12	106	u	u	0.036*	0.035	0.015*	0.028	0.013*
CN(C)c1nc(=NCc2ccco2)ss1	45*	x	x	x	x	i	0.037*	0.06*	0.041	u	0.052*	u
CCOc1ccc(-c2nnc(-c3ccncc3)o2)cc1OCC	0.072	111	-8	-5	107	i	x	x	x	x	x	x
O=C(NCCc1c[nH]c2ccccc12)c1cc(S(=O)(=O)N2CCCCC2)ccc1N1CCOCC1	x	110	-6	-7	105	i	0.0059	0.0046	u	0.0069	0.015*	0.012
Cc1ccc(/C=C(\NC(=O)c2ccc(C)cc2)C(=O)NCCCn2ccnc2)cc1	-0.23	104	-5	-4	103	i	x	x	x	x	x	x
COc1ccc(-c2noc(CCC(=O)O)n2)cc1	-0.081	94	-9	15	108	i	x	x	x	x	x	x
Cc1ccc2nc(CSc3nc(C)cc(C)c3C#N)[nH]c2c1	5.9*	102	-28	6	125	i	0.017	0.0035	0.025*	0.0061*	0.014	0.0094
Clc1ncc(CN2CCN(Cc3ccccc3)CC2)s1	0.78	109	-4	-5	104	i	x	x	x	x	x	x
COc1ccc(OCC(=O)NC(=S)N2CCCc3ccccc32)cc1	24*	113	-12	-8	111	i	0.021*	0.037*	0.034	0.021*	0.029*	0.021*
O=C(NC(=S)NCC1CCCO1)c1ccc(Cl)cc1Cl (centres undefined)	9*	101	-7	3	107	i	0.0097	0.029*	0.029	0.011*	u	0.0094
S=C(NCc1ccco1)N/N=C/c1ccccc1Cl	7.3*	113	2	-11	98	i	0.0089	0.018*	0.031	0.0095*	0.034*	u
Cn1c(CSc2nc3ccccc3s2)n[nH]c1=S	x	94	2	14	98	i	u	0.0059	u	0.0071	0.011*	u
COc1ccc(OCC(=O)N/N=C2\CCCCc3ccccc32)cc1	-1.5	107	-9	-3	107	i	x	x	x	x	x	x
Cc1ccc(C2=CSC3=NNC4(CCCCC4)NN23)cc1	-4.4*	92	-4	17	103	i	0.0071	0.0058*	0.024*	0.0084	u	0.011
CCCCc1c(C)nc2ccccc2c1SCCC(=O)O	-2.1	106	-4	-6	103	i	x	x	x	x	x	x
Cc1ccc(C(=O)Nc2nnc(-c3ccco3)o2)cc1C	8*	92	9	4	92	i	0.013*	0.039*	0.029	0.019*	0.038*	0.011*
CCOC(=O)c1sc(NNC(=O)c2ccc(F)cc2)nc1C	11*	x	x	x	x	i	0.015*	0.024*	0.038	u	0.03*	u
O=C(CSc1nnc(-c2ccncc2)o1)c1ccc2c(c1)OCCO2	-0.4	92	-3	14	100	i	x	x	x	x	x	x
CC1=NOC(=O)/C1=C\c1ccc(-c2ccccc2Br)o1	-0.3	118	-8	-14	105	i	x	x	x	x	x	x
C/C(=N\NC(=S)NCc1ccccc1)c1cccs1	16*	108	-8	-7	107	i	0.0077	0.041*	0.049*	0.04*	0.042*	0.04*
CCCOc1ccc(NC(=O)C2CC(=O)N(C)C(=Nc3cccc(OC)c3)S2)cc1 (centres undefined)	0.55	109	1	-6	98	i	x	x	x	x	x	x
SMILES	Cl transport mod	STAT3 activator	STAT1 blocker	STAT3 inh	STAT1 act	HSV augment	KCC2 secondary	KCC2 bumet counter	KCC2 secondary2	HEK counter1	KCC2 ouabain	HEK293 Tl flux2
CCOC(=O)CSc1nc2cc(C)cc(C)c2cc1C#N	x	87	-22	16	120	i	x	x	x	x	x	x
COc1ccccc1C(=O)NC(=S)N1CCc2ccccc21	6.5*	111	-7	-6	107	i	0.0097	0.019*	0.03	0.0085*	u	0.0094
c1csc(-c2csc(-c3cccs3)n2)c1	x	105	-31	-1	128	i	x	x	x	x	x	x
CC(C)(C)NC(=S)N/N=C/c1c(Cl)cccc1Cl	7.8*	x	x	x	x	i	0.0075	0.0094*	0.03	0.012*	0.022	0.013*
CC1=CN2C(=N)/C(=C/c3ccc(Sc4ccc(Cl)cc4)o3)C(=O)N=C2S1	9.2*	105	-4	-11	104	i	0.0099	0.014*	0.033	0.013*	0.024	0.011
CC(=O)Nc1ccc(S(=O)(=O)Nc2cccc(-c3nc4ccccc4o3)c2)cc1	x	82	0	27	100	i	0.0087	u	0.033	0.004	0.019	0.012
Cc1ccc(O)c(N=Cc2cc(Cc3ccccc3)cc([N+](=O)[O-])c2O)c1	-3.8*	109	18	-10	83	i	0.0067	u	0.032	0.0035	0.014*	u
